Avidin fluor – avidin bead compound fluorescence profile. Avidin beads, compound fluorescence 488/530 nm, flow cytometry; hits give high values. fluorescence (KMESF) at 10 µM. 220,000 tested, 0.38% active; in the data active means fluorescence above about 47
Pemphigus Ab inh – blocks pemphigus antibody binding to human desmoglein-3. P32926. DSG3-coupled beads, scFv-anti-DSG3-GFP binding, flow cytometry; hits give low values. binding (percent of control), % at 10 µM. 310,000 tested, 0.48% active. AID 588358;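 active means binding more than 3 SD below its plate's average and above zero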;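 further: hits lower antibody fragment binding to DSG3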
Target sequence (P32926 whole entry, looked up, the tested form may be a part): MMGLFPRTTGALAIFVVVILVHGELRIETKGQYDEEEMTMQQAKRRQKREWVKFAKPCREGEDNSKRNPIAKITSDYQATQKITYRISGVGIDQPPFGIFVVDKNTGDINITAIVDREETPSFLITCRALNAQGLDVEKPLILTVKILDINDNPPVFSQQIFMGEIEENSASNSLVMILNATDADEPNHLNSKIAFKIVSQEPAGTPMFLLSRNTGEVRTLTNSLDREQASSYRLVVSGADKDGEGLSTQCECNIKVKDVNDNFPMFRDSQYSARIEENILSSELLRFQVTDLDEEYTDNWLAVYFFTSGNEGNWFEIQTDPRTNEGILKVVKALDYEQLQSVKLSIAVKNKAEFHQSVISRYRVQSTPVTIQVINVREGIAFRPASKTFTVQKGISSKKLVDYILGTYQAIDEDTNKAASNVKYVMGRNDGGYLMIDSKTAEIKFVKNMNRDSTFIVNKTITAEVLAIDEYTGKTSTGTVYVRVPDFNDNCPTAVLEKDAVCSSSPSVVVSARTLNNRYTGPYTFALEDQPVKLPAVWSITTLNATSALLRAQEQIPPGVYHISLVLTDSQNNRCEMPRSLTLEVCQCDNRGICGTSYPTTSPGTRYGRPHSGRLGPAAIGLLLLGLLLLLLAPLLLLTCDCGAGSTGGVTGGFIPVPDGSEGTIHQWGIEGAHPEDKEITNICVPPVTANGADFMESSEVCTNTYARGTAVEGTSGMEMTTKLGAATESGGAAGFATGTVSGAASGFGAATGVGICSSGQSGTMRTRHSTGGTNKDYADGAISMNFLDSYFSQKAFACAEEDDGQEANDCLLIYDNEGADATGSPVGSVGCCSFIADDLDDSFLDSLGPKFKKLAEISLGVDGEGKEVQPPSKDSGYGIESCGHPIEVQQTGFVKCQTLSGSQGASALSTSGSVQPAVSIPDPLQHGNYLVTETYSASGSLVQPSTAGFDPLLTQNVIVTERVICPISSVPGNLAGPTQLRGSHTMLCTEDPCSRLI
Arrestin-AP2 inh – human beta-arrestin and AP2 interaction inhibition. FITC-arrestin peptide / GST-AP2 beads, flow cytometry; AP2 beta2 appendage carries R879A mutation. inhibition, % at 10 µM. 340,000 tested, 0.31% active. AID 504490;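 active means inhibition above a set limit, near 3 SD of compounds lacking own fluorescence, cut at about 54% in these data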;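 further: plate controls were DMSO wells for no effect and 5 µM unlabelled arrestin peptide for full effect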
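test system = AP2 appendage R879A on GSH beads | buffer or medium = PBS plus Tween 20 (0.05%) and BSA (0.1%) | incubation = 12 min plus 1 h, RT | detection = bead flow cytometry, FITC channel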
GSH fluor – GSH bead compound fluorescence profile; fluorescence (KMESF) at 10 µM; GSH beads flow cytometry, compound fluorescence 488/530 nm; hits give high values; 190,000 tested, 0.25% active; in the data active means fluorescence above about 89;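 further: glutathione beads carrying GST-tagged Bcl family fusion proteins plus one bare bead set; values are compound well signal with DMSO vehicle wells as background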
Starred values were filed as active, the others as inactive; x = not tested or not shown. An excerpt weighted towards active compounds, which were near 1.1% of everything screened.

SMILES | Avidin fluor | Pemphigus Ab inh | Arrestin-AP2 inh | GSH fluor
Cc1ccc(CCNC(=O)CCS(=O)(=O)c2ccc3nc(C)sc3c2)cc1 | x | -11* | 16 | x
O=c1cc(-c2ccccc2)[nH]n1-c1nc2ccccc2[nH]1 | 50* | 108 | 1 | 25
Cc1ccccc1N1CC(=O)N(c2ccccc2C)CC1=O | 9 | 116 | 0 | 13
CCOc1cc(/C=C2/NC(=O)N(CC(=O)Nc3cccc(C)c3)C2=O)ccc1OCC(N)=O | 9 | 50* | 5 | 20
CC(=O)Nc1ccc(S(=O)(=O)N2CCN(c3ccccn3)CC2)cc1 | 65* | 101 | 5 | 25
Fc1ccc(CSc2ncnc3ccccc23)cc1 | 10 | x | 3 | 18
CC1Cc2cc(/C(O)=C3/C(=O)C(=O)N(CC4CCCO4)C3c3ccco3)ccc2O1 (stereo not given) | 110* | 111 | 24 | 24
COCCNC(=O)Cn1nc(-c2ccccc2)c2ccccc2c1=O | x | 89 | -4 | x
O=C(NCCc1ccncc1)Nc1ccccc1Cl | 126* | 102 | -56 | 9
Cc1nnc2ccc(-c3ccc(NS(=O)(=O)c4ccccc4)cc3)nn12 | x | 71* | 10 | x
CC1=CCC(C(=O)O)(C(=O)N/N=C/c2cccs2)C(c2ccc([N+](=O)[O-])cc2)C1 (stereo not given) | 5 | 33* | -5 | 24
O=C(Cn1[nH]c(=O)c2ccccc2c1=O)Nc1ccc2c(c1)CCC2 | 8 | 101 | 6 | 270*
O=C(COc1ccccc1)Nc1cc(Cl)ccc1Cl | x | 80* | 8 | x
Cc1nc(Nc2ccccc2O)c2oc3ccccc3c2n1 | x | 80* | 31 | x
COc1ccc(CSCC(=O)N/N=C/c2ccccc2O)cc1 | 6 | 53* | 16 | 21
O=C(NCC1CCCO1)c1ccc([N+](=O)[O-])o1 (stereo not given) | x | 97 | 28 | x
O=C(NC1CCN(Cc2ccccc2)CC1)c1ccc(S(=O)(=O)NCc2ccco2)cc1 | 12 | 98 | 12 | 70
Cc1cccc(S(=O)(=O)c2c(N)n(/N=C/c3ccccc3)c3nc4ccccc4nc23)c1 | 35 | 89* | 19 | 16
O=C(COC(=O)c1ccccc1OCc1ccccc1Cl)NCC1CCCO1 (stereo not given) | x | 114 | 2 | x
CS(=O)(=O)c1ccccc1C(=O)NCCC(c1ccccc1)c1ccccc1 | x | 45* | 12 | x
C=CCOc1ccn(C)c(=O)n1 | 7 | 92 | 12 | x
CCOC(=O)c1cn(-c2ccc([N+](=O)[O-])cc2)c2cc(Cl)c([N+](=O)[O-])cc2c1=O | 13 | 62* | 9 | 21
COc1cccc(NC(=O)c2ccc(N3C(=O)C4CC=CCC4C3=O)cc2)c1 (stereo not given) | x | 96 | 4 | x
Cc1cc(C)n(C(=O)c2c([N+](=O)[O-])c(C)nn2C)n1 | 6 | 99 | 4 | 150*
CC(C)N(C(=O)[C@H]1CC(CC(=O)NCc2ccco2)C(=O)N2CCc3c([nH]c4ccccc34)[C@]12C)C(C)C (stereo not given in full) | x | 100 | 2 | x
SMILES | Avidin fluor | Pemphigus Ab inh | Arrestin-AP2 inh | GSH fluor
CC(C)Nc1cc(C(F)(F)F)nc(-c2ccccn2)n1 | 332* | 109 | -6 | 33
CC(=O)Nc1ccc(OCC(O)Cn2nc(C)c(C(C)=O)c2C)cc1 (stereo not given) | 73* | 124 | 2 | 24
CC(=O)C1=C(O)CC(c2ccccc2)CC1=NCCc1c(C)[nH]c2ccc(C)cc12 (stereo not given) | x | -12* | 0 | 17
CCOc1ccccc1C(=O)Nc1cc(C(=O)NCCc2ccccc2)ccc1Cl | 7 | 79* | 6 | 20
COc1ccc(CNC(=O)NCc2ccc(OC)c(OC)c2)cc1OC | 64* | 97 | -1 | 37
COc1ccc(OC)c(NC(=O)CCC(=O)N(Cc2ccc(OC)c(OC)c2)c2nccs2)c1 | 12 | 107 | 2 | 10
Oc1ccc(C=Nc2cccc3ncccc23)c(O)c1 | 15 | x | 18 | 23
COc1ccc(C(=O)NCc2ccc3c(c2)cc(C)n3C)cc1OC | 9 | 109 | 35 | 18
CCCCCN(C(=O)CCC(=O)OCC(=O)N1CCCCC1)c1c(N)n(CCCC)c(=O)[nH]c1=O | x | 115 | -14 | x
CCOc1ccc(C(=O)NC2CCN(C(=S)Nc3ccccc3C)CC2)cc1 | 10 | -5.5* | -4 | 17
CCNc1nc(OC)nc(SCC(N)=O)n1 | 26 | 103 | -3 | 16
COCCCNC(=O)CSC1=Nc2ccccc2C2=NC(c3ccccc3)C(=O)N12 (stereo not given) | 69* | 83 | -4 | 12
COc1ccc(C(=O)NC2CCN(C(=S)Nc3ccccc3C)CC2)cc1 | 5 | 105 | -3 | 22
CCOC(=O)c1cc2sccc2n1CC(=O)N1CCCC1 | 48* | 97 | -7 | 31
COc1c(Cl)cc(C(=O)NN)cc1Cl | 5 | 107 | 6 | 17
Cc1ccc(S(=O)(=O)N(CC(=O)NCc2ccncc2)Cc2ccc(F)cc2)cc1 | x | 121 | 0 | x
O=C(CN1CCOCC1)n1c2ccccc2c2ccccc21 | 8 | 111 | 26 | 256*
COc1ccc(CCNC(=O)CC2COc3ccccc3O2)cc1OC (stereo not given) | 48* | 100 | 4 | 26
COc1ccc(CN2CCNC(=O)C2CC(=O)N(C)Cc2ccon2)c(OC)c1 (stereo not given) | 9 | 101 | 36 | 11
CCCc1cc(=O)[nH]c(SCC(=O)Nc2ccc(OC(F)F)cc2)n1 | 7 | 101 | 0 | 260*
Cc1cc(NC(=O)CC2CCCC2)n(-c2nc3ccccc3[nH]2)n1 | 8 | 96 | 7 | 14
Cc1ccc(C2=NN(C(=O)CSc3nnnn3C)C(c3ccco3)C2)cc1 (stereo not given) | x | 109 | -3 | x
N#CC(CCc1ccc([N+](=O)[O-])cc1)(CCc1ccc([N+](=O)[O-])cc1)C(N)=O | x | 97 | -7 | x
C1CC(=NN=C2CCSCC2)CCS1 | x | 114 | 24 | x
CC[C@]12CCCN3CCc4c(n(c5ccccc45)C(=O)C1)[C@@H]32 | x | 107 | -3 | x
SMILES | Avidin fluor | Pemphigus Ab inh | Arrestin-AP2 inh | GSH fluor
COC(=O)C1(Cc2ccc(O)c(CC3OC3(C)C)c2)OC(=O)C(O)=C1c1ccc(O)cc1 (stereo not given) | 6 | 100 | -1 | x
O=C(O)c1csc(-c2cccs2)n1 | 25 | 117 | 11 | 11
COCCNc1cc(N)c([N+](=O)[O-])cc1[N+](=O)[O-] | 4 | 101 | -15 | 7
Cc1ccccc1N/C(SCc1ccc(Cl)cc1)=C(/C#N)C(=O)NCc1ccco1 | 115* | 120 | 1 | 24
COc1cc2c(cc1NC(=O)COc1ccc3ccccc3c1)oc1ccccc12 | 12 | 98 | -2 | 49
CCOc1ccccc1C(=O)NC(CO)C(=O)O (stereo not given) | 6 | 96 | 12 | 271*
CSc1ccc(CNC(=O)Cc2ccc(NC(=O)C3=C(C)OCCS3)cc2)cc1 | x | 54* | -7 | x
N#C/C(=C\c1ccc(-c2ccc(F)cc2)o1)C(=O)Nc1nc(-c2cccs2)cs1 | 5 | 99 | -3 | 11
N#Cc1c(-c2ccc(Cl)cc2)cc(-c2ccccc2)nc1SCC(=O)O | x | 109 | 9 | x
COc1ncnc2c1ncn2CCCNCc1ccc2c(c1)OCO2 | x | 103 | x | x
